From ChEMBL document CHEMBL1140884, “Oligodeoxyribonucleotide-based antagonists for Toll-like receptors 7 and 9” (2009)
The source made the active and inactive calls. The rule behind the calls is not given here.

Experiments:
[1] = system: Mus musculus; test: Induction of cytokine MCP1 secretion in C57BL/6 mouse at 20 mg/kg, sc; format: functional, organism-based; set-up: dose 20 mg/kg
Summary of the method: (§1)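 Female C57BL/6 mice, 6–8 weeks old (n=3), were injected sc with single compounds at 0.25 or 20 mg/kg. Serum was collected by retro-orbital bleed 2 h later and cytokines were measured by Luminex mouse 20-plex assay.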

[2] = system: Mus musculus; test: Inhibition of 5'-TCTGACRTTCT-X-TCTTRCAGTCT-3'-induced IL12 production in C57BL/6 mouse treated 6 hrs of induction and measured after 2 hrs at 2 mg/kg, sc; format: functional; conditions: C57BL/6, sc, route subcutaneous
Summary of the method: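 Mice received antagonist sc at a low or high dose, then TLR9 agonist sc 6 h later. Serum IL-12 was determined 2 h after agonist administration.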

[3] = system: Mus musculus; test: Inhibition of 5-TCTGACRTTCT-X-TCTTRCAGTCT-3-induced IL12 production in C57BL/6 mouse at 20 mg/kg, sc up to 120 hrs; format: functional; conditions: C57BL/6, sc, route subcutaneous
Summary of the method: (§2)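 Female C57BL/6 mice, 6-8 weeks, n = 3, given antagonist 20 mg/kg sc. TLR9 agonist at 0.25 mg/kg sc at various intervals afterward; blood taken 2 h after agonist and serum IL-12 measured by sandwich ELISA. Representative of more than six independent experiments.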

[4] = biological target: T1, Toll-like receptor 9 (Mus musculus) (UniProt Q9EQU3); test: Agonist activity at mouse TLR9 expressed in HEK293 cells assessed as activation of NF-kappaB at 10 ug/mL by SEAP reporter gene assay; format: functional, cell-based
T1 sequence (whole entry): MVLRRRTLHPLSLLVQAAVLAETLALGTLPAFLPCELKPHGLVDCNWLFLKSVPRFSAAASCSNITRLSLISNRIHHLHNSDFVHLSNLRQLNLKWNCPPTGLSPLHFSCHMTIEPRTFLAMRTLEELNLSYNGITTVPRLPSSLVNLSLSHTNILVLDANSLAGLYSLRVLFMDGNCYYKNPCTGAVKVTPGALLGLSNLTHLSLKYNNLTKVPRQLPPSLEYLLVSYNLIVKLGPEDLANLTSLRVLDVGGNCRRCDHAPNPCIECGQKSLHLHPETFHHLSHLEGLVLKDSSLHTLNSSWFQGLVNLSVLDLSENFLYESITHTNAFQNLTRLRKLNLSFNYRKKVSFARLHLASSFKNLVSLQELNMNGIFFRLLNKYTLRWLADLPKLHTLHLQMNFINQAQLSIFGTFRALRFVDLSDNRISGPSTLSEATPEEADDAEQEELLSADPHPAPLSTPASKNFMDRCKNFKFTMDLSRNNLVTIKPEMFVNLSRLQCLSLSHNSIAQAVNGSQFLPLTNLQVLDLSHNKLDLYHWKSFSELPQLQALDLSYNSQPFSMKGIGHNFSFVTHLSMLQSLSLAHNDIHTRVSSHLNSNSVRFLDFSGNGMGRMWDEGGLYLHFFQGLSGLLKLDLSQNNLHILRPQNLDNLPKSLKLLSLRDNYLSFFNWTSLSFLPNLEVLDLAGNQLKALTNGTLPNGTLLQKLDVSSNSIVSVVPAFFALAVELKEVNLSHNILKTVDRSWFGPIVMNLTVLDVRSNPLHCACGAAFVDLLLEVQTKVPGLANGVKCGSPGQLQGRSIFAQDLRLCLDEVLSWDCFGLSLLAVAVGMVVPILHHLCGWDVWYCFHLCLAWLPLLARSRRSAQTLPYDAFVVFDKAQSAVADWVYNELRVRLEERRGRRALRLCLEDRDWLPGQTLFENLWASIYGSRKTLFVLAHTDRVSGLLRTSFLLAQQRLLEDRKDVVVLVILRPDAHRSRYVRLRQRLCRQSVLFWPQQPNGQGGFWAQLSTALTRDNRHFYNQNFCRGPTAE
Summary of the method: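 HEK293 cells stably expressing mouse TLR9 were transiently transfected with a SEAP reporter for 6 h. Compounds were added at 10 µg/mL for 18 h. SEAP was read with Quanti-Blue substrate and expressed as fold change in NF-κB activity.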

[5] = system: Mus musculus; test: Induction of IL6 secretion in C57BL/6 mouse at 20 mg/kg, sc; format: functional, organism-based; set-up: dose 20 mg/kg; summary of the method: as §1
[6] = system: Mus musculus; test: Induction of IL12 secretion in C57BL/6 mouse at 20 mg/kg, sc; format: functional, organism-based; set-up: dose 20 mg/kg; summary of the method: as §1
[7] = system: Mus musculus; test: Inhibition of 5-TCTGACRTTCT-X-TCTTRCAGTCT-3-induced IL12 production in C57BL/6 mouse treated 6 hrs of induction and measured after 2 hrs at 20 mg/kg, sc; format: functional; conditions: C57BL/6, sc, route subcutaneous
[8] = species: Mus musculus; test: Inhibition of 5'-TCTGACRTTCT-X-TCTTRCAGTCT-3'-induced IL12 production in C57BL/6 mouse at 1:4 agonist to drug ratio by ELISA; format: functional, organism-based
Summary of the method: (§3)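 C57BL/6 mice (n=3) were given TLR9 agonist 0.25 mg/kg sc in the left flank and various antagonist doses sc in the right flank at the same time. Serum IL-12 was measured by sandwich ELISA 2 h after agonist.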

[9] = system: Mus musculus; test: Inhibition of 5-TCTGACRTTCT-X-TCTTRCAGTCT-3-induced IL12 production in C57BL/6 mouse at 20 mg/kg, sc up to 168 hrs; format: functional, organism-based; set-up: dose 20 mg/kg; summary of the method: as §2
[10] = system: Mus musculus; test: Induction of cytokine MIG secretion in C57BL/6 mouse at 20 mg/kg, sc; format: functional, organism-based; set-up: dose 20 mg/kg; summary of the method: as §1
[11] = biological target: T1, Toll-like receptor 9 (Mus musculus); test: Antagonist activity at mouse TLR9 expressed in HEK293 cells assessed as inhibition of 5'-CTATCTGACGTTCTCTGT-3'-induced NF-kappaB activation by SEAP reporter gene assay; format: functional, cell-based
Summary of the method: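 Mouse TLR9-HEK293 cells were transfected with a SEAP reporter for 6 h. They were then stimulated for 18 h with agonist (0.25 or 0.5 µg/mL) plus increasing antagonist concentrations or set agonist:antagonist ratios. Quanti-Blue read-out, reported as % NF-κB activity with agonist alone as 100%.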

[12] = system: Mus musculus; test: Induction of IL10 secretion in C57BL/6 mouse at 20 mg/kg, sc; format: functional, organism-based; set-up: dose 20 mg/kg; summary of the method: as §1
[13] = system: Mus musculus; test: Induction of cytokine KC secretion in C57BL/6 mouse at 20 mg/kg, sc; format: functional, organism-based; set-up: dose 20 mg/kg; summary of the method: as §1
[14] = species: Mus musculus; test: Inhibition of 5'-TCTGACRTTCT-X-TCTTRCAGTCT-3'-induced IL12 production in C57BL/6 mouse measured after 2 hrs of induction by ELISA; format: functional, organism-based; summary of the method: as §3
[15] = system: Mus musculus; test: Induction of IP10 secretion in C57BL/6 mouse at 20 mg/kg, sc; format: functional, organism-based; set-up: dose 20 mg/kg; summary of the method: as §1

For `CO[C@@H]1[C@H](OP(=O)(S)OC[C@H]2O[C@@H](n3ccc(N)nc3=O)C[C@@H]2OP(=O)(S)OC[C@H]2O[C@@H](n3cnc4c(=O)[nH]c(N)nc43)C[C@@H]2OP(=O)(S)OC[C@H]2O[C@@H](n3cc(C)c(=O)[nH]c3=O)C[C@@H]2OP(=O)(S)OC[C@H]2O[C@@H](n3cc(C)c(=O)[nH]c3=O)C[C@@H]2OP(=O)(S)OC[C@H]2O[C@@H](n3ccc(N)nc3=O)C[C@@H]2OP(=O)(S)OC[C@H]2O[C@@H](n3cc(C)c(=O)[nH]c3=O)C[C@@H]2OP(=O)(S)OC[C@H]2O[C@@H](n3ccc(N)nc3=O)C[C@@H]2OP(=O)(S)OC[C@H]2O[C@@H](n3cc(C)c(=O)[nH]c3=O)C[C@@H]2OP(=O)(S)OC[C@H]2O[C@@H](n3cnc4c(=O)[nH]c(N)nc43)C[C@@H]2OP(=O)(S)OC[C@H]2O[C@@H](n3cc(C)c(=O)[nH]c3=O)C[C@@H]2O)[C@@H](COP(=O)(S)O[C@H]2[C@@H](OC)[C@H](n3cnc4c(=O)[nH]c(N)nc43)O[C@@H]2COP(=O)(S)O[C@H]2C[C@H](n3cc(C)c(=O)[nH]c3=O)O[C@@H]2COP(=O)(S)O[C@H]2C[C@H](n3ccc(N)nc3=O)O[C@@H]2COP(=O)(S)O[C@H]2C[C@H](n3cc(C)c(=O)[nH]c3=O)O[C@@H]2COP(=O)(S)O[C@H]2C[C@H](n3cnc4c(N)ncnc43)O[C@@H]2COP(=O)(S)O[C@H]2C[C@H](n3cc(C)c(=O)[nH]c3=O)O[C@@H]2COP(=O)(S)O[C@@H]2C[C@@H](n3ccc(N)nc3=O)O[C@H]2CO)O[C@H]1n1cnc2c(N)ncnc21` (stereo not given in full), the Activity [1] was “inactive”, the inhibition in vivo at 2 mg/kg [2] was 50% and the inhibition in vivo at 20 mg/kg [3] was 50%. The Activity [4] was “inactive”, the Activity [5] was “inactive” and the Activity [6] was “inactive”. The inhibition in vivo at 20 mg/kg [7] was 90%, the Activity [8] was “Active” and the Activity [9] was “Active”. The Activity [10] was “inactive”, the Activity [11] was “Dose-dependent effect” and the Activity [12] was “inactive”. For the same molecule, the Activity [13] was “inactive”, the Activity [14] was “Dose-dependent effect” and the Activity [15] was “inactive”.
